ChEMBL document CHEMBL4373657, “Derivatives of a new heterocyclic system - pyrano[3,4-c][1,2,4]triazolo[4,3-a]pyridines: synthesis, docking analysis and neurotropic activity” (Medchemcomm, 2019)
Activity calls are given as the source filed them. The calls are words filed in the database; no cut-off is given here.

Columns and labels:
[1] = system: Mus musculus; assay: Anticonvulsant activity in ip dosed mouse assessed as reduction in PTZ-induced clonic seizures administered 45 mins before PTZ stimulation; format: functional
Procedure, shortened: (§1)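 Outbred mice (18–22 g), 8 per dose. Compounds given i.p. at 10–100 mg kg–1 as a carboxymethylcellulose/Tween-80 suspension, 45 min before s.c. pentylenetetrazole 90 mg kg–1; controls received emulsifier. Endpoint was prevention of clonic seizures. ED50 was derived by Litchfield–Wilcoxon probit analysis.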

[2] = system: Mus musculus; assay: Anticonvulsant activity in mouse assessed as proportion of animals displaying reduction in PTZ-induced clonic seizures at 50 mg/kg, ip administered 45 mins before PTZ stimulation relative to control; format: functional; design: scale not given: the % may be the effect or the level left; procedure, shortened: as §1
[3] = system: Mus musculus; assay: Anticonvulsant activity in mouse assessed as reduction in PTZ-induced clonic seizures at 25 mg/kg, ip administered 45 mins before PTZ stimulation; format: functional, organism-based; procedure, shortened: as §1
[4] = Neurotoxicity in ip dosed mouse assessed as myorelaxation measured for 2 mins by rotarod test; format: toxicity, organism-based; conditions: in vivo
Procedure, shortened: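 Mice were placed on a corrugated rubber-coated metal rod rotating at 5 rpm, and the number staying on for 2 min was counted. TD50 was derived by Litchfield–Wilcoxon probit analysis.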

[5] = Neurotoxicity in ip dosed mouse assessed as maximum tolerated dose by rotarod test; format: toxicity, organism-based; conditions: in vivo
Procedure, shortened: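 Mice given compounds i.p. at […] to 1800 mg/kg to establish the maximal tolerated dose.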

[6] = Protection index, ratio of TD50 for neurotoxicity in ip dosed mouse to ED50 for anticonvulsant activity in ip dosed mouse; format: toxicity, organism-based; conditions: in vivo, read-out: Ratio TD50/ED50
[7] = system: Mus musculus; assay: Anticonvulsant activity in mouse assessed as MES-induced […] seizures at 10 to 100 mg/kg, ip administered 45 mins before electrical stimulation; format: functional, organism-based
[8] = system: Mus musculus; assay: Anticonvulsant activity in mouse assessed as MES-induced tonic seizures at 10 to 100 mg/kg, ip administered 45 mins before electrical stimulation; format: functional, organism-based
Procedure, shortened: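 Mice, 8 per dose. Compounds given i.p. at 10, 25, 50, 75 or 100 mg kg–1 in carboxymethylcellulose/Tween-80 suspension, 45 min before maximal electroshock (50 mA, 0.2 s, 50 imp s–1); controls received emulsifier. Endpoint was prevention of the tonic-extensor phase.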

[9] = Neurotoxicity in mouse assessed as motor coordination at 50 to 100 mg/kg, ip by rotarod test; format: toxicity, organism-based; conditions: in vivo
Procedure, shortened: (§2)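 Mice dosed i.p. at 50–100 mg kg–1; reference drugs given at effective anticonvulsant doses. Mice were placed on a corrugated rubber-coated metal rod rotating at 5 rpm, and the number staying on for 2 min was counted. TD50 was derived by Litchfield–Wilcoxon probit analysis.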

[10] = system: Rattus norvegicus; assay: Antianxiety activity in Wistar rat assessed as horizontal movement of animals at 50 mg/kg, ip measured for 5 mins by open field test; format: functional, organism-based
Procedure, shortened: (§3)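 Male Wistar rats (120–140 g), n = 8 per compound, control and reference. Single i.p. dose of 50 mg kg–1 as a suspension in methylcarboxycellulose with Tween-80; controls received emulsifier. Daytime, natural light. Over 5 min, horizontal movements, rearings (vertical movements) and cell sniffings were counted.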

[11] = system: Rattus norvegicus; assay: Antianxiety activity in Wistar rat assessed as vertical movement of animals at 50 mg/kg, ip measured for 5 mins by open field test; format: functional, organism-based; procedure, shortened: as §3
[12] = system: Mus musculus; assay: Antianxiety activity in mouse assessed as time spent in closed arms at 50 mg/kg, ip measured for 5 mins by elevated plus maze test (reference value: 278.2 secs); format: functional
[13] = system: Rattus norvegicus; assay: Antianxiety activity in Wistar rat assessed as increase in number of sniffing cell examinations at 50 mg/kg, ip measured for 5 mins by open field test; format: functional, organism-based; procedure, shortened: as §3
[14] = system: Mus musculus; assay: Sedative activity in mouse assessed as time spent in center at 50 mg/kg, ip measured for 5 mins by elevated plus maze test (reference value: 21.8 secs); format: functional
[15] = system: Mus musculus; assay: Antianxiety activity in mouse assessed as increase in time spent in open arms at 50 mg/kg, ip measured for 5 mins by elevated plus maze test; format: functional
[16] = system: Mus musculus; assay: Antidepressant activity in mouse assessed as latent period of first immobilization at 5 mg/kg, ip measured for 6 mins by forced swimming test (reference value: 92 secs); format: functional
Procedure, shortened: (§4)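 Each mouse swam in a glass container (22 cm high, 14 cm diameter) one-third filled with water, under natural light. Over 6 min, latency to first immobilization, total immobilization time and total active swimming time were recorded.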

[17] = system: Mus musculus; assay: Antidepressant activity in mouse assessed as total time of immobilization at 5 mg/kg, ip measured for 6 mins by forced swimming test (reference value: 81 secs); format: functional; procedure, shortened: as §4
[18] = system: Mus musculus; assay: Antidepressant activity in mouse assessed as total time of active swimming at 5 mg/kg, ip measured for 6 mins by forced swimming test (reference value: 282 secs); format: functional; procedure, shortened: as §4
[19] = Neurotoxicity in mouse assessed as myorelaxation at 50 to 100 mg/kg, ip measured for 2 mins by rotarod test; format: toxicity, organism-based; conditions: in vivo; procedure, shortened: as §2
[20] = system: Mus musculus; assay: Anticonvulsant activity in mouse assessed as proportion of animals displaying reduction in PTZ-induced clonic seizures at 200 mg/kg, ip administered 45 mins before PTZ stimulation relative to control; format: functional; design: scale not given: the % may be the effect or the level left
[21] = Neurotoxicity in mouse assessed as myorelaxation at 100 to 200 mg/kg, ip measured for 2 mins by rotarod test; format: toxicity, organism-based; conditions: in vivo
Procedure, shortened: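 Mice placed on a rubber-coated metal rod rotating at 5 rpm, dosed i.p. Count of animals able to stay on the rod for 2 min. TD50 derived by Litchfield–Wilcoxon probit analysis. Reference drugs given at effective anticonvulsant doses.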

[22] = system: Mus musculus; assay: Antianxiety activity in mouse assessed as decrease in number of entries into closed arms at 50 mg/kg, ip measured for 5 mins by elevated plus maze test; format: functional, organism-based
[23] = system: Mus musculus; assay: Antidepressant activity in mouse assessed as latent period of first immobilization at 50 mg/kg, ip measured for 6 mins by forced swimming test (reference value: 92 secs); format: functional; procedure, shortened: as §4
[24] = system: Mus musculus; assay: Antidepressant activity in mouse assessed as total time of immobilization at 50 mg/kg, ip measured for 6 mins by forced swimming test (reference value: 81 secs); format: functional; procedure, shortened: as §4
[25] = system: Mus musculus; assay: Antidepressant activity in mouse assessed as total time of active swimming at 50 mg/kg, ip measured for 6 mins by forced swimming test (reference value: 282 secs); format: functional; procedure, shortened: as §4
[26] = system: Rattus norvegicus; assay: Antianxiety activity in Wistar rat assessed as increase in number of sniffing cell examinations at 2 mg/kg, ip measured for 5 mins by open field test; format: functional, organism-based
Procedure, shortened: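 Male Wistar rats (120–140 g), 8 per group, dosed i.p. as suspension in carboxymethylcellulose with Tween-80; controls given emulsifier. Horizontal movements, rearings and sniffing of cells counted over 5 min in daylight with natural light.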

[27] = system: Mus musculus; assay: Antianxiety activity in mouse assessed as time spent in closed arms at 2 mg/kg, ip measured for 5 mins by elevated plus maze test (reference value: 278.2 secs); format: functional
Procedure, shortened: (§5)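 Mice placed at the junction of a raised cruciform maze (two open, two closed opposed arms) facing an open arm. Entries into and time spent in each arm and the centre recorded for 5 min by video tracking and an observer. Compound given i.p. beforehand; controls given emulsifier; P ≤ 0.05.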

[28] = system: Mus musculus; assay: Sedative activity in mouse assessed as time spent in center at 2 mg/kg, ip measured for 5 mins by elevated plus maze test (reference value: 21.8 secs); format: functional; procedure, shortened: as §5
[29] = system: Mus musculus; assay: Antianxiety activity in mouse assessed as increase in time spent in open arms at 2 mg/kg, ip measured for 5 mins by elevated plus maze test; format: functional; procedure, shortened: as §5
[30] = system: Mus musculus; assay: Antidepressant activity in mouse assessed as latent period of first immobilization at 2 mg/kg, ip measured for 6 mins by forced swimming test (reference value: 92 secs); format: functional
Procedure, shortened: (§6)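 Mice swum in a glass cylinder (height 22 cm, diameter 14 cm) one-third filled with water, under natural light. Latency to first immobility, total immobility and total active swimming recorded over 6 min after i.p. dosing; controls given emulsifier.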

[31] = system: Mus musculus; assay: Antidepressant activity in mouse assessed as total time of immobilization at 2 mg/kg, ip measured for 6 mins by forced swimming test (reference value: 81 secs); format: functional; procedure, shortened: as §6
[32] = system: Mus musculus; assay: Antidepressant activity in mouse assessed as total time of active swimming at 2 mg/kg, ip measured for 6 mins by forced swimming test (reference value: 282 secs); format: functional; procedure, shortened: as §6

Structure (SMILES): Cc1ccc(Nc2c(C#N)c3c(c4nnc(SCC(=O)N(c5ccccc5)c5ccccc5)n24)COC(C)(C)C3)cc1
- ED50 [1]: 45 mg/kg
- Activity [2]: 60%
- anticonvulsant activity (active/inactive) [3]: Active
- TD50 at 2 min [4]: 610 mg/kg
- MTD [5]: 1750 mg/kg
- selectivity ratio [6]: 13.5
- Activity [7]: inactive
- Activity [8]: inactive
- Activity [9]: Non-Toxic
- Activity [10]: inactive
- Activity [11]: inactive
- Time [12]: 242 s
- Activity [13]: Active
- Time [14]: 58 s
- Time [15]: 6.2 s
- Time [16]: 129 s
- Time [17]: 106 s
- Time [18]: 254 s
- Activity [19]: Non-Toxic

Structure (SMILES): CCC1(C)CC(=O)NC1=O (stereo not given) [ETHOSUXIMIDE]
- Activity [20]: 60%
- MTD [5]: 1000 mg/kg
- Activity [7]: inactive
- Activity [8]: inactive
- Activity [21]: Non-Toxic

Structure (SMILES): CC1(C)Cc2c(C#N)c(Nc3ccccc3)n3c(SCC(=O)c4cccc([N+](=O)[O-])c4)nnc3c2CO1
- ED50 [1]: 36 mg/kg
- Activity [2]: 60%
- anticonvulsant activity (active/inactive) [3]: Active
- TD50 at 2 min [4]: 490 mg/kg
- MTD [5]: 1000 mg/kg
- selectivity ratio [6]: 13.6
- Activity [7]: inactive
- Activity [8]: inactive
- Activity [9]: Non-Toxic
- Activity [10]: inactive
- Activity [11]: inactive
- Time [12]: 241 s
- Activity [13]: Active
- inhibition [22]: Active
- Time [14]: 51 s
- Time [15]: 8 s
- Time [23]: 147 s
- Time [24]: 84 s
- Time [25]: 276 s
- Activity [19]: Non-Toxic

Structure (SMILES): CN1C(=O)CN=C(c2ccccc2)c2cc(Cl)ccc21 [DIAZEPAM]
- ED50 [1]: 0.5 mg/kg
- MTD [5]: 200 mg/kg
- Activity [7]: inactive
- Activity [8]: inactive
- Activity [26]: Active
- Time [27]: 257.5 s
- Time [28]: 42.5 s
- Time [29]: 57 s
- Time [30]: 174 s
- Time [31]: 24 s
- Time [32]: 336 s

Structure (SMILES): CC1(C)Cc2c(C#N)c(Nc3ccccc3)n3c(SCCCc4ccccc4)nnc3c2CO1
- ED50 [1]: 23 mg/kg
- Activity [2]: 60%
- anticonvulsant activity (active/inactive) [3]: Active
- TD50 at 2 min [4]: 560 mg/kg
- MTD [5]: 1250 mg/kg
- selectivity ratio [6]: 24
- Activity [7]: inactive
- Activity [8]: inactive
- Activity [9]: Non-Toxic
- Activity [10]: inactive
- Activity [11]: inactive
- Time [12]: 223 s
- Activity [13]: Active
- inhibition [22]: Active
- Time [14]: 67 s
- Time [15]: 10 s
- Time [23]: 139 s
- Time [24]: 115 s
- Time [25]: 245 s
- Activity [19]: Non-Toxic
